Results as given in ChEMBL document CHEMBL1127669, “Conformationally constrained peptides and semipeptides derived from RGD as potent inhibitors of the platelet fibrinogen receptor and platelet aggregation” (J Med Chem, 1994).
Positions of bridges follow the written chain, without caps; N, C: chain ends. Non-standard residues stand in square brackets, D forms with d. Residues, ends and D or L forms follow the SMILES beside them. *: point of attachment. NMeR = CN[C@@H](CCCNC(=N)N)C(=O)O; Pen = CC(C)(S)[C@H](N)C(=O)O; Bz = O=C(c1ccccc1)*

How the values were obtained:
[1] = organism: Canis familiaris; assay: Inhibition of platelet aggregation in canine platelet rich plasma induced by ADP; type: functional, Canis lupus familiaris; details: Canis lupus familiaris, Plasma
Outline: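 Citrated canine PRP aggregation read optically by light transmittance. Peptide stock was 12 mM in 0.2 M acetic acid. Final 200 µM peptide and 10 µM ADP, pH 7.7, after 5-min preincubation with peptide.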

[2] = target: T1, Integrin alpha-IIb/beta-3 (Homo sapiens, UniProt P05106+P08514); assay: Inhibition of [3H]-SKF- 107260 binding to purified GPIIb/IIIa from human platelets reconstituted in liposomes
Outline: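 Competition binding on filter wells precoated with 10 µg/mL polylysine. Reaction started with 0.5 µg lectin-purified receptor, incubated 1 h at room temperature, filtered, washed in ice-cold buffer, scintillation counted. IC50 from nonlinear least-squares fit; Ki by Cheng–Prusoff. Mean of quadruplicates, single experiment.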

[3] = target: T1, Integrin alpha-IIb/beta-3; assay: Tested for inhibition of fibrinogen binding to purified GPIIb/IIIa isolated from human platelets and reconstituted in liposomes
Outline: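 Displacement of [¹²⁵I]fibrinogen from purified human platelet GPIIb/IIIa incorporated into phospholipid vesicles. Values without statistical limits come from a single determination.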

T1 sequence (P05106 27-788 limits assumed): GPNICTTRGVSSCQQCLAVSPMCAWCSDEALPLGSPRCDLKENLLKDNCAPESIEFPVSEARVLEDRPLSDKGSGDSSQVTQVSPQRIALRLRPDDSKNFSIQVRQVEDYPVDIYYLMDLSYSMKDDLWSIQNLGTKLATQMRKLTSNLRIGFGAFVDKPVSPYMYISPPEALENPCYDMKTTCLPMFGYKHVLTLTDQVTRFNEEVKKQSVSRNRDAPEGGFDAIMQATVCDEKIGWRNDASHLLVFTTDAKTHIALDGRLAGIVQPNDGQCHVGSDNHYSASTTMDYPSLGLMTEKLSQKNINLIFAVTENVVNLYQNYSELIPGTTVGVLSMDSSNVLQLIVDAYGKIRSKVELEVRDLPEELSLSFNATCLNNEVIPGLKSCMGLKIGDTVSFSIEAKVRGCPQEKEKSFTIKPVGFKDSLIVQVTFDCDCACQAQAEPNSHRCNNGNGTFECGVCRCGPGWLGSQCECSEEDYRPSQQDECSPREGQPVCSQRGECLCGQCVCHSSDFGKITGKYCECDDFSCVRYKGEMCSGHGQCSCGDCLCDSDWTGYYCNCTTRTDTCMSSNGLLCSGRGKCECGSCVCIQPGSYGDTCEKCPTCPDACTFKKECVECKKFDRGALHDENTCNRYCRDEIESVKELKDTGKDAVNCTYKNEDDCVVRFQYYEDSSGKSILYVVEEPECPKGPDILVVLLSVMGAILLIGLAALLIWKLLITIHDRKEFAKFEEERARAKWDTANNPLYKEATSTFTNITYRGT
T1 sequence (P08514 32-887 limits assumed): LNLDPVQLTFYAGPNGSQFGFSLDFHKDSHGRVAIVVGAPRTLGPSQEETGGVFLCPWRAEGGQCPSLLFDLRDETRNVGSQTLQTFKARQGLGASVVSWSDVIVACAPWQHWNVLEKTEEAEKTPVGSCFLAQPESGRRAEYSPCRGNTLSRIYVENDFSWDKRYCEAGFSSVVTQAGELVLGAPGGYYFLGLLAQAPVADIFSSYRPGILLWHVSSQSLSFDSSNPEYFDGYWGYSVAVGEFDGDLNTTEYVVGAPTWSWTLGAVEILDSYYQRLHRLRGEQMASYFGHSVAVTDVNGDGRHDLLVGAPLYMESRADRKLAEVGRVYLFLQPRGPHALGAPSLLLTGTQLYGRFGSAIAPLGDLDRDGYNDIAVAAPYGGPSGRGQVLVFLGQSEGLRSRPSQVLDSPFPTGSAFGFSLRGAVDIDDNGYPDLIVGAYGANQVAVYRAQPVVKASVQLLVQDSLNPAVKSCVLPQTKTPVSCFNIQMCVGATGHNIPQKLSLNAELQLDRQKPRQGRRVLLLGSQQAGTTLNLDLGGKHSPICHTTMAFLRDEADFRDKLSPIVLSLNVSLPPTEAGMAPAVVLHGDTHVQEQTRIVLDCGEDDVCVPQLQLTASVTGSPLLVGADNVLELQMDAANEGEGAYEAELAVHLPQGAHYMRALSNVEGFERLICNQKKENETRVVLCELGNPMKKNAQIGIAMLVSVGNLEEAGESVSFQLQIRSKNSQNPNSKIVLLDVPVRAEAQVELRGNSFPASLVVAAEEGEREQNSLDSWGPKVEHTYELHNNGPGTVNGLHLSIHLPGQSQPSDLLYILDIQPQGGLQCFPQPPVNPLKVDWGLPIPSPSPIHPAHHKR
T1 sequence (P08514 891-1039 limits assumed): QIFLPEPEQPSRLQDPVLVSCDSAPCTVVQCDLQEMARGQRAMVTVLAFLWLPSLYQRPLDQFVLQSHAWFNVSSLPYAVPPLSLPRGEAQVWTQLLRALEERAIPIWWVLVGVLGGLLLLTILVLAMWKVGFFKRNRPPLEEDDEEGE

SMILES	IC50 [1] [nM]	Ki [2] [nM]	Ki [3] [nM]
CC(=O)N[C@H]1CSSC(C)(C)[C@@H](C(N)=O)NC(=O)[C@H](CC(=O)O)NC(=O)CN(C)C(=O)[C@H](CCCN=C(N)N)N(C)C1=O (single isomer, unassigned)	39500	–	15100
CC(=O)N[C@@H]1C(=O)N[C@@H](CCCN=C(N)N)C(=O)NCC(=O)N[C@@H](CC(=O)O)C(=O)N[C@H](C(N)=O)CSSC1(C)C (single isomer, unassigned)	7970	–	188
CC(=O)N[C@H]1CSSC(C)(C)[C@@H](C(N)=O)NC(=O)[C@H](CC(=O)O)NC(=O)CNC(=O)[C@H](CCCN=C(N)N)N(C)C(=O)CNC1=O (single isomer, unassigned)	360	–	135

Further compounds by falling IC50 [1], results first:

IC50 [1] [nM]	Ki [2] [nM]	Ki [3] [nM]	SMILES
360	102	–	CC(=O)N[C@H]1CSSC(C)(C)[C@@H](C(N)=O)NC(=O)[C@H](CC(=O)O)NC(=O)CNC(=O)[C@H](CCCN=C(N)N)N(C)C1=O
290	–	430	CC(=O)N[C@H]1CSSC(C)(C)[C@@H](C(N)=O)NC(=O)[C@H](CC(=O)O)NC(=O)CNC(=O)[C@H](CCCN=C(N)N)N(C)C(=O)CN(Cc2ccccc2)C1=O (single isomer, unassigned)
200	–	13.7	CN1C(=O)[C@@H](NC(=O)c2ccccc2)CSSC(C)(C)[C@@H](C(N)=O)NC(=O)[C@H](CC(=O)O)NC(=O)CNC(=O)[C@@H]1CCCN=C(N)N (Bz-C[NMeR]GD[Pen]-NH2; disulfide 1-5)
80	–	8.5	CC(=O)N[C@H]1CSSC(C)(C)[C@@H](C(=O)O)NC(=O)[C@H](CC(=O)O)NC(=O)CNC(=O)[C@H](CCCN=C(N)N)N(C)C1=O (Ac-C[NMeR]GD[Pen]-OH; disulfide 1-5)
